Assay results reported in ChEMBL document CHEMBL2069238, “Discovery of potent and selective rhodanine type IKKβ inhibitors by hit-to-lead strategy” (Bioorg Med Chem Lett, 2012).

Columns and labels:
[1] = target: T1, Inhibitor of nuclear factor kappa-B kinase subunit beta (Homo sapiens) (UniProt O14920); assay: Inhibition of IKKbeta using 5FAM-GRHDSGLDSMK-NH2 as substrate at 10 uM incubated for 10 mins prior to substrate addition by IMAP-TR-FRET assay
T1 sequence (whole entry): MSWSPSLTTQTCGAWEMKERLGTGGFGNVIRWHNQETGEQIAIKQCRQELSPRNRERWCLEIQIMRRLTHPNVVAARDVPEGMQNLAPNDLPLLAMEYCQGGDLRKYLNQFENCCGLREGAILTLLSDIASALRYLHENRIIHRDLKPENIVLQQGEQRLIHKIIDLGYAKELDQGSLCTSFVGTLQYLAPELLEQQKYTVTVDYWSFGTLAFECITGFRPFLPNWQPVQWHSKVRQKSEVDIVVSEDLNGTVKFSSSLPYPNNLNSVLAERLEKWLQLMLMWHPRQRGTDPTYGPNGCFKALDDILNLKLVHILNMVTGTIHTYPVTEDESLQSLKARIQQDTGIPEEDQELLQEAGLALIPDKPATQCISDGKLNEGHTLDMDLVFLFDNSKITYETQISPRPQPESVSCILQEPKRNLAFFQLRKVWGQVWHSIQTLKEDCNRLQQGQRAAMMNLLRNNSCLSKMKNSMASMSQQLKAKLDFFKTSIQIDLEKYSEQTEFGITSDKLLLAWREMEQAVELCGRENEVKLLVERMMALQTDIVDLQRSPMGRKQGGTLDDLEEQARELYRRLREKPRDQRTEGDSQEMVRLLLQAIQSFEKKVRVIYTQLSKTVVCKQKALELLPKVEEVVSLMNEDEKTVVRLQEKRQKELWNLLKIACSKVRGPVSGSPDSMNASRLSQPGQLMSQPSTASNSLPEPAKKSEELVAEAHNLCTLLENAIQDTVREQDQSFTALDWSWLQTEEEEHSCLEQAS

[2] = target: T2, Inhibitor of nuclear factor kappa-B kinase subunit beta (Mus musculus, UniProt O88351); assay: Inhibition of IKKbeta in mouse CIA model splenocytes assessed as inhibition of TNFalpha production after 72 hrs by ELISA; format: cell-based
T2 sequence (O88351 whole entry): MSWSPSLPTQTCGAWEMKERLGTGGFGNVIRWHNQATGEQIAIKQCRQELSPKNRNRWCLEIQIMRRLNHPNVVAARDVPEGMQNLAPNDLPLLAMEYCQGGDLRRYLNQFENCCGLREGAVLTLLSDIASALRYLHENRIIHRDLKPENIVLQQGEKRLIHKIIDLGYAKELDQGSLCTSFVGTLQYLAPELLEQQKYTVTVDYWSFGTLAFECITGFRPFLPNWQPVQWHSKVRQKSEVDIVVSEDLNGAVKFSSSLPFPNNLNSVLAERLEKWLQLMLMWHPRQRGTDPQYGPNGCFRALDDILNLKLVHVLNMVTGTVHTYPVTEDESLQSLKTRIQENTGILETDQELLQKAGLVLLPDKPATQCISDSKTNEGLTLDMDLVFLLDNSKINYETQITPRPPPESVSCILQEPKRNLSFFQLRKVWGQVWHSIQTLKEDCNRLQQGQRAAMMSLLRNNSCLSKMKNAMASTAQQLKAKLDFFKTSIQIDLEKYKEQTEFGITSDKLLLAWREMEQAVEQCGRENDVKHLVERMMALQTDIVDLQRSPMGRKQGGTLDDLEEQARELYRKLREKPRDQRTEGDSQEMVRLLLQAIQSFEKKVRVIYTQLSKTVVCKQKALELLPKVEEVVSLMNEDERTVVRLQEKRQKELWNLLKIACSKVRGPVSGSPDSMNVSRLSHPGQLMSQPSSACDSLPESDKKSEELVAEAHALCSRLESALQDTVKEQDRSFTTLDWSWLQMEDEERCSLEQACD
How it was run: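 Spleens from collagen type II-immunized mice were taken 8 weeks after primary immunization. Red cells were lysed with 0.83% ammonium chloride, and cells were strained and resuspended in RPMI 1640 at 1 × 10^6 cells/well, then exposed to inhibitor for 72 h. Supernatant TNFα was measured by sandwich ELISA with an alkaline phosphatase chromogenic read at 405 nm, quantified against a recombinant murine TNFα standard curve.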

[3] = target: T3, Inhibitor of nuclear factor kappa-B kinase subunit beta (Homo sapiens, UniProt O14920); assay: Inhibition of IKKbeta using 5FAM-GRHDSGLDSMK-NH2 as substrate incubated for 10 mins prior to substrate addition by IMAP-TR-FRET assay
T3 sequence (O14920 whole entry): T1 sequence (whole entry)

[4] = target: T1, Inhibitor of nuclear factor kappa-B kinase subunit beta (Homo sapiens); assay: Inhibition of IKKbeta in human HeLa cells assessed as inhibition of TPA-induced NFkappaB activation at 10 uM incubated for 1 hr prior to TPA-challenge measured after 8 hrs by luciferase reporter gene assay; format: cell-based
How it was run: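 HeLa cells transfected with an NF-κB luciferase reporter plasmid, pre-treated with inhibitor for 1 h, then stimulated with TPA (50 ng/mL) for 8 h. Luciferase activity normalized to protein content of each extract, expressed as relative luciferase units per mg versus non-treated cells; n = 3.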

[5] = target: T4, Inhibitor of nuclear factor kappa-B kinase subunit alpha (Homo sapiens, UniProt O15111); assay: Inhibition of IKKalpha
T4 sequence (O15111 whole entry): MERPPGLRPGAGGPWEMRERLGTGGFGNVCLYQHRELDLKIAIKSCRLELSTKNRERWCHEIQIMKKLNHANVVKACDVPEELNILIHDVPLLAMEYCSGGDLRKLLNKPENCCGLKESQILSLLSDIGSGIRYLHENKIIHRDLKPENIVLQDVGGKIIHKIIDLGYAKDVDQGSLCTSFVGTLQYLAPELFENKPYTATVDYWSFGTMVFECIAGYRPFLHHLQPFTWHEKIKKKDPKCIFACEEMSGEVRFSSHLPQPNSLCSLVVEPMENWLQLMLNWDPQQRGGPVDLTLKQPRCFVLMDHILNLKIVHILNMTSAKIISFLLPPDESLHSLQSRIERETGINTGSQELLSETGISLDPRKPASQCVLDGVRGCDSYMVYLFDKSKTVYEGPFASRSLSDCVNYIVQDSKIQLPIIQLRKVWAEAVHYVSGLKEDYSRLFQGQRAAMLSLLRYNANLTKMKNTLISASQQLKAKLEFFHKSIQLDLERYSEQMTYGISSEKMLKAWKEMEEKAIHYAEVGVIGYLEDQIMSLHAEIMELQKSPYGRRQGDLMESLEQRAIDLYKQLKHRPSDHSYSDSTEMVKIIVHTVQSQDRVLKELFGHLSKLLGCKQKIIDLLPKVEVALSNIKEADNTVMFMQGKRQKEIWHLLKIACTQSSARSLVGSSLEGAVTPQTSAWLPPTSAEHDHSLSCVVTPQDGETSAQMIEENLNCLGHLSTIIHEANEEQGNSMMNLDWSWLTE

[6] = target: Mitogen-activated protein kinase 8 (Homo sapiens, UniProt P45983); assay: Inhibition of JNK1
Mitogen-activated protein kinase 8, sequence (P45983 whole entry): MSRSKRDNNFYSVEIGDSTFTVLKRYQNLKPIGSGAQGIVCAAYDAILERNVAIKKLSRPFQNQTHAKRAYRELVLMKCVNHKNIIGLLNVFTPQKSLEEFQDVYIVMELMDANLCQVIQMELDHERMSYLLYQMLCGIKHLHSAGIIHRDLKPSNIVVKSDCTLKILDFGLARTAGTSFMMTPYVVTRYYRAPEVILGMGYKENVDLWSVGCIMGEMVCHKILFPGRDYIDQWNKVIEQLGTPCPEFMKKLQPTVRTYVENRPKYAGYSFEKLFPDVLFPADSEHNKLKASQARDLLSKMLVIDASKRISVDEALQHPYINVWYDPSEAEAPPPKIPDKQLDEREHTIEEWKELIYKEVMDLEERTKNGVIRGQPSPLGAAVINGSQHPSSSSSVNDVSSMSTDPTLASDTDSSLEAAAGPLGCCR

[7] = target: Mitogen-activated protein kinase 9 (Homo sapiens, UniProt P45984); assay: Inhibition of JNK2
Mitogen-activated protein kinase 9, sequence (P45984 whole entry): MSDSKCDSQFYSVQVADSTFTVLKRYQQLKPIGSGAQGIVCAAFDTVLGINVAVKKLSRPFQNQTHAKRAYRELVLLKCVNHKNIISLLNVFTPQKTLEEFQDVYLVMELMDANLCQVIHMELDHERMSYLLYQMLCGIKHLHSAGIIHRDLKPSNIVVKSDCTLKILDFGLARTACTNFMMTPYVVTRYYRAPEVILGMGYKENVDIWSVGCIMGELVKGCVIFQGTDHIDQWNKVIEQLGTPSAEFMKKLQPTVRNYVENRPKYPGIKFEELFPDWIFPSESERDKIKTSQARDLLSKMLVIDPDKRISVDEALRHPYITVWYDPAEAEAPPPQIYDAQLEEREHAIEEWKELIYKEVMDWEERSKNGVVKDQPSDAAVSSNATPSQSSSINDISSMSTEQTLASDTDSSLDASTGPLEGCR

[8] = target: Mitogen-activated protein kinase 14 (Homo sapiens, UniProt Q16539); assay: Inhibition of MAPK p38alpha
Mitogen-activated protein kinase 14, sequence (Q16539 whole entry): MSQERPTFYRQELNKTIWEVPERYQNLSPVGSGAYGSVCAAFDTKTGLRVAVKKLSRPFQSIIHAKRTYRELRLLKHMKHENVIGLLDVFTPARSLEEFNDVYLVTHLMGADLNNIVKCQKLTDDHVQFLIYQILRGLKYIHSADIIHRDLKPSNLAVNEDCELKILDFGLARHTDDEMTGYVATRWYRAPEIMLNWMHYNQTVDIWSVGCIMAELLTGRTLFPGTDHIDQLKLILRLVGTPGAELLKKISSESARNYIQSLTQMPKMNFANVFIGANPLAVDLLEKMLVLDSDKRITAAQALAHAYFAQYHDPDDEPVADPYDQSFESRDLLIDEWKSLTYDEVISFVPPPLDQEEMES

[9] = target: Mitogen-activated protein kinase 10 (Homo sapiens, UniProt P53779); assay: Inhibition of JNK3
Mitogen-activated protein kinase 10, sequence (P53779 whole entry): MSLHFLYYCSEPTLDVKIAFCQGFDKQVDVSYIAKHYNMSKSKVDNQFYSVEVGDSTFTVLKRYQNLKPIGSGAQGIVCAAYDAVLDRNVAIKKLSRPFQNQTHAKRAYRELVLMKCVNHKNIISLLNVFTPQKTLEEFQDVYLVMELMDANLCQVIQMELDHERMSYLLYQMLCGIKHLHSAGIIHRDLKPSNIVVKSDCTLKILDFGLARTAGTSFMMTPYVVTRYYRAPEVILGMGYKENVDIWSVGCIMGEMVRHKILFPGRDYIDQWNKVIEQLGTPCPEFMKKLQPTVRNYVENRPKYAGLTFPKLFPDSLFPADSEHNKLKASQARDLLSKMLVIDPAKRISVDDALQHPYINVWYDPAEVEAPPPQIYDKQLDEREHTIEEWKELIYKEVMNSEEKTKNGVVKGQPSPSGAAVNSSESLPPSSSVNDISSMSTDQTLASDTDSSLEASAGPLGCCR

[10] = target: Mitogen-activated protein kinase 11 (Homo sapiens, UniProt Q15759); assay: Inhibition of MAPK p38beta
Mitogen-activated protein kinase 11, sequence (Q15759 whole entry): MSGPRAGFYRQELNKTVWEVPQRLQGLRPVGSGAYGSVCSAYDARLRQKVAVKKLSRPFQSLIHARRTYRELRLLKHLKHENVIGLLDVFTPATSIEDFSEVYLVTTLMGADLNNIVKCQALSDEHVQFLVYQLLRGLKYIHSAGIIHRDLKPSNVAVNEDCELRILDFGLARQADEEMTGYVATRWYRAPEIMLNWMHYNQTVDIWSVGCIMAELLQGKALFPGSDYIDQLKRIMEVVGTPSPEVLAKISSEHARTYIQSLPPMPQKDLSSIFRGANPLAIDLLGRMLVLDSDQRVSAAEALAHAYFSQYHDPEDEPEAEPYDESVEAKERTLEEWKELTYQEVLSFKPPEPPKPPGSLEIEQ

Row | Structure (SMILES) | inhibition [1] [%] | IC50 [2] [µM] | IC50 [3] [µM] | inhibition [4] [%] | other results
1 | CN1CCN(CCCCOc2ccc(N3C(=O)/C(=C/c4ccc(Oc5ccc(C(N)=O)cc5)cc4)SC3=S)cc2)CC1 | 90.4 | 4 | 0.23 | – | –
2 | CN1CCN(CCCOc2ccc(N3C(=O)/C(=C/c4ccc(Oc5ccccc5C(N)=O)cc4)SC3=S)cc2)CC1 | 52.7 | 12 | 8.5 | 42.4 | –
3 | CCN(CC)CCCOc1ccc(N2C(=O)/C(=C/c3ccc(Cl)c(Cl)c3)SC2=S)cc1 | 61.8 | – | 9.3 | – | –
4 | NC(=O)c1ccc(Oc2ccc(/C=C3\SC(=S)N(c4ccc(OCCCN5CCCCC5)cc4)C3=O)cc2)cc1 | 81.2 | 30 | 4.2 | 48.2 | –
5 | NC(=O)c1cccc(-c2ccc(/C=C3\SC(=S)N(c4ccc(OCCCN5CCOCC5)cc4)C3=O)o2)c1 | 2.1 | – | – | – | –
6 | CCN(CC)CCCOc1ccc(N2C(=O)/C(=C/c3c(Cl)cccc3Cl)SC2=S)cc1 | 3.4 | – | – | – | –
7 | CCN(CC)CCCOc1ccc(N2C(=O)/C(=C/c3ccc4ccccc4c3)SC2=S)cc1 | 23.4 | – | – | – | –
8 | N#Cc1c(C2CCCNC2)cc(-c2ccccc2O)nc1N (stereo not drawn) | 88.7 | 1.8 | 0.17 | 73.9 | IC50 [5]: 0.64 µM
9 | CN1CCN(CCCCCOc2ccc(N3C(=O)/C(=C/c4ccc(Oc5ccc(C(N)=O)cc5)cc4)SC3=S)cc2)CC1 | 89.3 | – | 0.16 | – | –
10 | CCN(CC)CCCOc1ccc(N2C(=O)/C(=C/c3ccncc3)SC2=S)cc1 | 3.2 | – | – | – | –
11 | NC(=O)c1ccccc1Oc1ccc(/C=C2\SC(=S)N(c3ccc(OCCCN4CCCC4)cc3)C2=O)cc1 | 21.3 | – | – | – | –
12 | NC(=O)c1ccccc1Oc1ccc(/C=C2\SC(=S)N(c3ccc(OCCCN4CCCCC4)cc3)C2=O)cc1 | 18.6 | – | – | – | –
13 | NC(=O)c1ccc(Oc2ccc(/C=C3\SC(=S)N(c4ccc(OCCCN5CCCC5)cc4)C3=O)cc2)cc1 | 85.3 | 5 | 1.5 | 58.5 | IC50 [5]: > 30 µM; IC50 [6]: > 30 µM; IC50 [7]: > 30 µM; IC50 [8]: > 30 µM; IC50 [9]: > 30 µM; IC50 [10]: > 30 µM
14 | CCN(CC)CCCOc1ccc(N2C(=O)/C(=C/C=C/c3ccc(N(C)C)cc3)SC2=S)cc1 | 28.1 | – | – | – | –
15 | CCN(CC)CCCOc1ccc(N2C(=O)/C(=C/C=C(c3ccccc3)c3ccccc3)SC2=S)cc1 | 52.6 | – | 14.1 | – | –
16 | CCN(CC)CCCOc1ccc(N2C(=O)/C(=C/c3ccc(-c4ccc(C(N)=O)cc4)o3)SC2=S)cc1 | 77.2 | – | 3.3 | 57.4 | –
17 | CN1CCN(CCCOc2ccc(N3C(=O)/C(=C/c4ccc(Oc5ccc(C(N)=O)cc5)cc4)SC3=S)cc2)CC1 | 90.1 | 2 | 0.35 | 65.4 | IC50 [5]: > 30 µM; IC50 [6]: > 30 µM; IC50 [7]: > 30 µM; IC50 [8]: > 30 µM; IC50 [9]: > 30 µM; IC50 [10]: > 30 µM

Second part, led by results:

Row | inhibition [1] [%] | IC50 [2] [µM] | IC50 [3] [µM] | inhibition [4] [%] | Structure (SMILES) | other results
18 | 36.5 | 13 | 15.6 | 71.4 | CCN(CC)CCCOc1ccc(N2C(=O)/C(=C/c3ccc(Oc4ccc(Cl)cc4)cc3)SC2=S)cc1 | –
19 | 95.7 | 8 | 2.6 | 46.6 | CCN(CC)CCCOc1ccc(N2C(=O)/C(=C/c3ccc(Oc4ccc(C(N)=O)cc4)cc3)SC2=S)cc1 | –
20 | 17.1 | 7 | – | 57 | CCN(CC)CCOc1ccc(N2C(=O)/C(=C/c3ccc(Oc4cccc(C(N)=O)c4)cc3)SC2=S)cc1 | –
21 | 57.3 | 7 | 6.3 | 57 | NC(=O)c1cccc(Oc2ccc(/C=C3\SC(=S)N(c4ccc(OCCCN5CCCC5)cc4)C3=O)cc2)c1 | –
22 | 56 | – | 23.6 | – | CCN(CC)CCCOc1ccc(N2C(=O)/C(=C/c3ccc(O)cc3)SC2=S)cc1 | –
23 | 86.8 | 5 | 1.5 | 64.7 | CN1CCN(CCCOc2ccc(N3C(=O)/C(=C/c4ccc(Oc5cccc(C(N)=O)c5)cc4)SC3=S)cc2)CC1 | IC50 [5]: > 30 µM; IC50 [6]: > 30 µM; IC50 [7]: > 30 µM; IC50 [8]: > 30 µM; IC50 [9]: > 30 µM; IC50 [10]: > 30 µM
24 | 4.8 | – | – | – | CCN(CC)CCCOc1ccc(N2C(=O)/C(=C/c3ccc(Oc4ccccc4C(N)=O)cc3)SC2=S)cc1 | –
25 | 84.9 | 10 | 7.3 | 39.3 | CCN(CC)CCCOc1ccc(N2C(=O)/C(=C/c3ccc(Oc4cccc(C(N)=O)c4)cc3)SC2=S)cc1 | –
26 | 62.6 | 8 | 8.7 | 58.5 | CCN(CC)CCOc1ccc(N2C(=O)/C(=C/c3ccc(Oc4ccc(C(N)=O)cc4)cc3)SC2=S)cc1 | –
27 | 15.5 | – | – | – | CCN(CC)CCCOc1ccc(N2C(=O)/C(=C/c3ccc(C(N)=O)cc3)SC2=S)cc1 | –
28 | 1.6 | – | – | – | CCN(CC)CCOc1ccc(N2C(=O)/C(=C/c3ccc(Oc4ccccc4C(N)=O)cc3)SC2=S)cc1 | –
29 | 83 | 30 | 6.3 | 42.1 | NC(=O)c1cccc(Oc2ccc(/C=C3\SC(=S)N(c4ccc(OCCCN5CCCCC5)cc4)C3=O)cc2)c1 | –
30 | 48.8 | – | – | – | NC(=O)c1cccc(Oc2ccc(/C=C3\SC(=S)N(c4ccc(OCCCN5CCOCC5)cc4)C3=O)cc2)c1 | –
31 | 87.1 | – | 5.7 | 59.1 | CCN(CC)CCCOc1ccc(N2C(=O)/C(=C/c3ccc(-c4cccc(C(N)=O)c4)o3)SC2=S)cc1 | –
